{"data": "Measurements collected from several papers", "cell line": "MDA-MB-231", "read-out": "cell growth or viability"}
{"Compound": "COc1cccc2c1C(=O)c1c(O)c3c(c(O)c1C2=O)C[C@@](O)(C(=O)CO)C[C@@H]3O[C@H]1C[C@H](N)[C@H](O)[C@H](C)O1", "technique": "MTT", "time": "24 h", "IC50": "7.19 mg/L"}
{"Compound": "O=C1Nc2ccccc2/C1=N/N=C/c1cccc([N+](=O)[O-])c1", "technique": "MTT", "time": "24 h", "IC50": "38.3 mg/L"}
{"Compound": "O=C(Nc1ccccc1)Nc1ccc(Oc2nc3ccccc3n3cnnc23)cc1", "technique": "MTT", "time": "24 h", "IC50": "> 68 µM"}
{"Compound": "C[C@H]1[C@H](C)CC[C@]2(C)CC[C@]3(C)C(=CC(=O)[C@@H]4[C@@]5(C)CC[C@@H](O)[C@](C)(C(=O)NCc6cn(-c7cccc(Br)c7)nn6)[C@@H]5CC[C@]43C)[C@H]12", "technique": "MTT", "time": "24 h", "IC50": "61.5 µM"}
{"Compound": "CC(C)=CCc1ncc(/C=C2\\NC(=O)[C@H](C(C)C)NC2=O)[nH]1", "technique": "SRB", "IC50": "> 15 µM"}
{"Compound": "C[C@H]1[C@H](C)CC[C@]2(C)CC[C@]3(C)C(=CC(=O)[C@@H]4[C@@]5(C)CC[C@@H](O)[C@](C)(C(=O)NCc6cn(-c7ccc(Br)cc7)nn6)[C@@H]5CC[C@]43C)[C@H]12", "technique": "MTT", "time": "24 h", "IC50": "72.5 µM"}
{"Compound": "Nc1ccn([C@@H]2O[C@H](CO)[C@@H](O)C2(F)F)c(=O)n1", "technique": "MTT", "time": "48 h", "IC50": "4.07 mg/L"}
{"Compound": "CC(=O)N1CCC(Nc2cc(C(=O)NC[C@H](O)CN3CCc4ccccc4C3)ncn2)CC1", "technique": "CCK-8", "time": "72 h", "IC50": "> 100 µM"}
{"Compound": "COc1cc([C@@H]2c3cc4c(cc3[C@@H](O[C@@H]3O[C@@H]5CO[C@@H](C)O[C@H]5[C@H](O)[C@H]3O)[C@H]3COC(=O)[C@H]23)OCO4)cc(OC)c1O", "technique": "SRB", "time": "72 h", "IC50": "3.3 µM"}
{"Compound": "Cc1cc(NS(=O)(=O)c2ccc(NC(=O)/C(C#N)=C/c3ccc(N4CCCCC4)cc3)cc2)no1", "technique": "MTT", "time": "48 h", "IC50": "20 µM"}
{"Compound": "Cc1ccc(S(=O)(=O)n2cc(/C=N/NC(=O)c3ccc([N+](=O)[O-])cc3)c3ccccc32)cc1", "technique": "MTT", "time": "48 h", "IC50": "38.6 µM"}
{"Compound": "CCCc1cc2cc(-n3nc(C)c4c3CC(C)(C)CC4=O)cc(N3CCC(O)CC3)c2c(=O)[nH]1", "technique": "MTS", "IC50": "3.82 µM"}
{"Compound": "COc1ccc(-n2cc(CNC(=O)[C@@]3(C)[C@H](O)CC[C@@]4(C)[C@H]3CC[C@]3(C)[C@@H]4C(=O)C=C4[C@@H]5[C@@H](C)[C@H](C)CC[C@]5(C)CC[C@]43C)nn2)cc1", "technique": "MTT", "time": "24 h", "IC50": "76.6 µM"}
{"Compound": "Cc1cc(NS(=O)(=O)c2ccc(NC(=O)/C(C#N)=C/c3ccc(N4CCOCC4)cc3)cc2)no1", "technique": "MTT", "time": "48 h", "IC50": "83.3 µM"}
{"Compound": "CC(C)(C)c1cnc(CSc2cnc(NC(=O)C3CCN(C(=O)CCCCCCCN4Cc5cc6c(cc5C4)C(=O)N(C4CCC(=O)NC4=O)C6=O)CC3)s2)o1 (stereo not drawn)", "technique": "MTT", "IC50": "0.0796 µM"}
{"Compound": "Cc1ccc(S(=O)(=O)n2cc(/C=N/NC(=O)c3cccc(Cl)c3)c3ccccc32)cc1", "technique": "MTT", "time": "48 h", "IC50": "25.1 µM"}
{"Compound": "S=C(N/N=C/c1cccc2cc3ccccc3nc12)Nc1ccccc1", "technique": "MTT", "time": "48 h", "IC50": "> 50 µM"}
{"Compound": "CC(=O)O[C@@]12CO[C@@H]1C[C@H](O)[C@@]1(C)C(=O)[C@H](O)C3=C(C)[C@@H](OC(=O)[C@H](O)[C@@H](NC(=O)OC(C)(C)C)c4ccccc4)C[C@@](O)([C@@H](OC(=O)c4ccccc4)[C@H]21)C3(C)C", "technique": "MTT", "time": "24 h", "IC50": "> 50 mg/L"}
{"Compound": "Cc1ccc(S(=O)(=O)n2cc(/C=N/NC(=O)c3ccc(C(F)(F)F)cc3)c3ccccc32)cc1", "technique": "MTT", "time": "48 h", "IC50": "19.2 µM"}
{"Compound": "O=C(Nc1ccc(Oc2nc3ccccc3n3cnnc23)cc1)Nc1cccc(Cl)c1", "technique": "MTT", "time": "24 h", "IC50": "33.6 µM"}
{"Compound": "C[C@H]1[C@H](C)CC[C@]2(C)CC[C@]3(C)C(=CC(=O)[C@@H]4[C@@]5(C)CC[C@@H](O)[C@](C)(C(=O)NCc6cn(-c7ccccc7C(F)(F)F)nn6)[C@@H]5CC[C@]43C)[C@H]12", "technique": "MTT", "time": "24 h", "IC50": "69.9 µM"}
{"Compound": "Cc1ccc(S(=O)(=O)n2cc(/C=N/NC(=O)c3ccco3)c3ccccc32)cc1", "technique": "MTT", "time": "48 h", "IC50": "29.6 µM"}
{"Compound": "C[C@H]1[C@H](C)CC[C@]2(C)CC[C@]3(C)C(=CC(=O)[C@@H]4[C@@]5(C)CC[C@@H](O)[C@](C)(C(=O)NCc6cn(-c7ccccc7)nn6)[C@@H]5CC[C@]43C)[C@H]12", "technique": "MTT", "time": "24 h", "IC50": "103 µM"}
{"Compound": "COc1ccc(NC(=S)N/N=C/c2cccc3cc4ccccc4nc23)cc1", "technique": "MTT", "time": "48 h", "IC50": "> 50 µM"}
{"Compound": "COc1ccccc1/C=N/N=C1\\C(=O)Nc2ccccc21", "technique": "MTT", "time": "24 h", "IC50": "41.2 mg/L"}
{"Compound": "C[C@H]1[C@H](C)CC[C@]2(C(=O)O)CC[C@]3(C)C(=CC[C@@H]4[C@@]5(C)CC[C@H](O)C(C)(C)[C@@H]5CC[C@]43C)[C@H]12", "technique": "MTT", "time": "24 h", "IC50": "15 µM"}
{"Compound": "Cc1ccc(S(=O)(=O)n2cc(/C=N/NC(=O)Cc3ccc(F)cc3F)c3ccccc32)cc1", "technique": "MTT", "time": "48 h", "IC50": "26.4 µM"}
{"Compound": "COc1cccc2c1C(=O)c1c(O)c3c(c(O)c1C2=O)C[C@@](O)(C(=O)CO)C[C@@H]3O[C@H]1C[C@H](N)[C@H](O)[C@H](C)O1", "technique": "MTT", "time": "48 h", "IC50": "0.2 µM"}
{"Compound": "Cc1ccc(S(=O)(=O)n2cc(/C=N/NC(=O)c3cccnc3)c3ccccc32)cc1", "technique": "MTT", "time": "48 h", "IC50": "18.1 µM"}
{"Compound": "C=CCn1c(=O)c2cnc(Nc3ccc(N4CCN(C)CC4)cc3)nc2n1-c1ccc2c(n1)[C@@](O)(CC)CC2", "technique": "ATP luminescence", "time": "72 h", "IC50": "0.627 µM"}
{"Compound": "CNC(=S)N/N=C/c1cccc2cc3ccccc3nc12", "technique": "MTT", "time": "48 h", "IC50": "18.9 µM"}
{"Compound": "CC(C)[C@@H]1NC(=O)[C@H](Cc2c[nH]cn2)NC1=O", "technique": "SRB", "IC50": "> 15 µM"}
{"Compound": "O=c1[nH]cc(F)c(=O)[nH]1", "technique": "MTT", "time": "48 h", "IC50": "12.2 µM"}
{"Compound": "O=[N+]([O-])c1ccc(NC(=S)N/N=C/c2cccc3cc4ccccc4nc23)cc1", "technique": "MTT", "time": "48 h", "IC50": "> 50 µM"}
{"Compound": "Cc1ccc(S(=O)(=O)n2cc(/C=N/NC(=O)c3cc4ccccc4cc3O)c3ccccc32)cc1", "technique": "MTT", "time": "48 h", "IC50": "16.4 µM"}
{"Compound": "CO[C@H]1[C@H](O[C@H]([C@H]2O[C@@H](n3ccc(=O)[nH]c3=O)[C@H](O)[C@@H]2O)[C@H](NCCCNC(=O)[C@@H](NC(=O)[C@@H](NC(=O)N[C@H](C(=O)O)C(C)C)[C@@H]2CCN=C(N)N2)[C@@H](OC(=O)CCCCCCCCCCCCN(O)C(=N)N)C(C)C)C(=O)O)O[C@H](CN)[C@H]1O", "technique": "WST-1", "IC50": "0.98 µM"}
